Data published in ChEMBL document CHEMBL1145079, “Receptor-mediated targeting of a photosensitizer by its conjugation to gonadotropin-releasing hormone analogues” (J Med Chem, 2003).

Tests used:
Assay type in all cases: functional
[1] = tested on: Rattus norvegicus; assay: Serum LH releasing potency in vivo after intraperitoneal administration in rats at 1.5 h
Outline: (§1)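 Blood was drawn by cardiac puncture under light ether anaesthesia at each time point. Serum LH was measured by double-antibody RIA against the LH-RP-3 reference, with three dilutions per serum. Values are mean ± SEM of five rats per group; the experiment was repeated twice more.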

[2] = tested on: Rattus norvegicus; assay: Serum LH releasing potency in vivo after intraperitoneal administration in rats at 6 h; outline: as §1
[3] = tested on: Rattus norvegicus; assay: Serum LH releasing potency in vivo after intraperitoneal administration in rats at 0 h; outline: as §1
[4] = tested on: Rattus norvegicus; assay: Serum LH releasing potency in vivo after intraperitoneal administration in rats at 3 h; outline: as §1
[5] = tested on: Rattus norvegicus; assay: Serum LH releasing potency in vivo after intraperitoneal administration in rats at 10 h; outline: as §1
[6] = tested on: Rattus norvegicus; assay: Serum LH releasing potency in vivo after intraperitoneal administration in rats at 24 h; outline: as §1
[7] = species on record: Rattus norvegicus; assay: LH releasing activity in rat
Outline: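 Fifteen-week-old female Wistar-derived rats (220–250 g), given 2 nmol/rat ip in 0.5 mL PBS. Blood drawn by cardiac puncture under light ether anesthesia at set times (1.5–24 h). Serum LH measured by double-antibody RIA at three dilutions per sample. Five rats per group; mean ± SEM.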

SMILES | Activity [1] [ng/mL] | Activity [2] [ng/mL] | Activity [3] [ng/mL] | Activity [4] [ng/mL] | Activity [5] [ng/mL] | Activity [6] [ng/mL] | ED50 [7] [nM]
CC(C)C[C@H](NC(=O)[C@H](CCCCN)NC(=O)[C@H](Cc1ccc(O)cc1)NC(=O)[C@H](CO)NC(=O)[C@H](Cc1c[nH]c2ccccc12)NC(=O)[C@H](Cc1c[nH]cn1)NC(=O)[C@@H]1CCC(=O)N1)C(=O)N[C@@H](CCCN=C(N)N)C(=O)N1CCC[C@H]1C(=O)NCC(N)=O | 72.5 | 2.94 | 0.53 | 21.92 | 1.12 | 0.34 | 
C=CC1=C(C)c2cc3[nH]c(cc4nc(cc5[nH]c(cc1n2)c(C)c5CCC(=O)O)C(CCC(=O)NCCCC[C@@H](NC(=O)[C@H](Cc1ccc(O)cc1)NC(=O)[C@H](CO)NC(=O)[C@@H](Cc1c[nH]c2ccccc12)NC(=O)[C@@H](Cc1ccccc1)NC(=O)[C@H]1CCC(=O)N1)C(=O)N[C@@H](CC(C)C)C(=O)N[C@@H](CCCN=C(N)N)C(=O)N1CCC[C@H]1C(=O)NCC(N)=O)=C4C)c(C)c3C=C |  |  |  |  |  |  | 1800
C=CC1=C(C)c2cc3[nH]c(cc4nc(cc5[nH]c(cc1n2)c(C)c5CCC(=O)O)C(CCC(=O)NCCCC[C@@H](NC(=O)[C@H](Cc1ccc(O)cc1)NC(=O)[C@H](CO)NC(=O)[C@H](Cc1c[nH]c2ccccc12)NC(=O)[C@H](Cc1c[nH]cn1)NC(=O)[C@@H]1CCC(=O)N1)C(=O)N[C@@H](CC(C)C)C(=O)N[C@@H](CCCN=C(N)N)C(=O)N1CCC[C@H]1C(=O)NCC(N)=O)=C4C)c(C)c3C=C | 10.64 | 8.1 | 0.53 | 11.57 | 2.9 | 0.88 | 
